Three substances from PMC3777270 (Biomaterials, 2010) can be followed below.

For the experiment, the system named is S. aureus strain MZ100. In words: In vitro S. aureus biofilm formation on coated Ti slides. The format is cell-based, Staphylococcus aureus. The conditions noted are these: 5 h exposure to S. aureus, 0.1% crystal violet; for macroscopic appearance of crystal violet stained wells: digital photographs; for cell attachment in phase-contrast micrographs: 630×. The method in brief:
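Wells were formed on 20 nm Ti-coated glass slides with adhesive silicone isolators. PEGylated mono-, di- or tetravalent Ti-binding peptide coatings (500 μL) were applied in triplicate, held 2 h at RT and washed twice with PBS; uncoated Ti was included. Overnight TSB culture was diluted to ~5 × 10^7 CFU/mL in TSB + 0.2% glucose, then 5 h at 37 °C in a humidified chamber.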

In the case of “SKHKGGKHKGGKHKGSSGK(Biotin) –GGC–PEG [TBP1–PEG]”, the “macroscopic appearance of crystal violet stained wells” value (“macroscopic appearance” for short) is “thick, dense biofilm” and the “cell attachment in phase-contrast micrographs” value (shortened to “cell attachment”) is reported as “substantial cell attachment”.

As for “(SKHKGGKHKGGKHKG)2KSSGK(Biotin) –GGC–PEG [TBP2–PEG]”, the “macroscopic appearance” value is “thick, dense biofilm” and the “cell attachment” value is reported as “slight decrease in cell density”.

For “(SKHKGGKHKGGKHKG)2K)2KSSGK(Biotin) –GGC–PEG [TBP4–PEG]”, the “macroscopic appearance” value is “remained largely clear with small, disperse patches of staining” and the “cell attachment” value was “significantly fewer adhered bacteria”.
